Results collected from several papers.
Lines come from different studies, so protocols differ.
Target: Serine/threonine-protein kinase D2 (PRKD2, Homo sapiens, UniProt Q9BZL6)
Sequence (Q9BZL6 1-878, as in one of the studies): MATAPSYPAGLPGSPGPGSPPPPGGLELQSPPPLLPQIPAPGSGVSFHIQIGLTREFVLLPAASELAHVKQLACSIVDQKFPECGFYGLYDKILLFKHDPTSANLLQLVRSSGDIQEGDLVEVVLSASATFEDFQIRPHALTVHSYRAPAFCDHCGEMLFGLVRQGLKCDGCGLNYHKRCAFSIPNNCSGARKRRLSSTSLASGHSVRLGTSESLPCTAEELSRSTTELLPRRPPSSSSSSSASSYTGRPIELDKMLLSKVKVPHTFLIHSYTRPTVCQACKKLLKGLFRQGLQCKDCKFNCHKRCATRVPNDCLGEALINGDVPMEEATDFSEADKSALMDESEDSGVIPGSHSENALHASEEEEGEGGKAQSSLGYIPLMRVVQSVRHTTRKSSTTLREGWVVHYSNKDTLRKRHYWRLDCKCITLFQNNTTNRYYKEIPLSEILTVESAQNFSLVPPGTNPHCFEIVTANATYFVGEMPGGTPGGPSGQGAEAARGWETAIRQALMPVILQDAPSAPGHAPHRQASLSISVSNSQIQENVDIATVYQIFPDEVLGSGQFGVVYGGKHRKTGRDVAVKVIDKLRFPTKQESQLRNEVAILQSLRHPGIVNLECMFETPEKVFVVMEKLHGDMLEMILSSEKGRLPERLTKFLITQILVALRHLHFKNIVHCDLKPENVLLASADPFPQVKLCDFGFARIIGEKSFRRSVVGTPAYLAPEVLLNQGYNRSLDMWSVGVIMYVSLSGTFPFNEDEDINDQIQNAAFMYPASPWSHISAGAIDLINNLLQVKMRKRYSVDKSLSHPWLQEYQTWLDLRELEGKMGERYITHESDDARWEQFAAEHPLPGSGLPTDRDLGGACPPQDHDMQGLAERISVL

SMILES	effect on	action	method	concentration	endpoint	value
C=CC(=O)N1CCC([C@@H]2CCNc3c(C(N)=O)c(-c4ccc(Oc5ccccc5)cc4)nn32)CC1	enzyme activity	inhibitor	–	1 µM	inhibition	3%
C[C@H]1CC[C@H](n2c3cnccc3c3cnc(Nc4ccc5c(n4)CCN(C(=O)CO)C5)nc32)CC1	cell-free assay	–	–	1 µM	remaining signal	100%
Cc1cc(O)c(-c2ccc([C@@H](C)CN(C)C)cc2)c2c1[nH]c(=O)c1sccc12	enzyme activity	inhibitor	–	0.1 µM	inhibition	-4.52%
CO[C@@H]1[C@H](N(C)C(=O)c2ccccc2)C[C@H]2O[C@]1(C)n1c3ccccc3c3c4c(c5c6ccccc6n2c5c31)C(=O)NC4	enzyme activity	inhibitor	–	1 µM	inhibition	18%
COc1ccc2oc(-c3ccc4nc(N)oc4c3)c/c(=N\c3ccccc3NC(=O)CCN)c2c1	binding	–	–	1 µM	remaining binding	94%
C#Cc1cc(-c2cc(Nc3nc(N[C@@H](C)c4ccc(F)cn4)ncc3Cl)n[nH]2)ccc1C=O	enzyme activity	inhibitor	–	0.2 µM	inhibition	5.36%
C1=C/COCc2cc(ccc2OCCN2CCCC2)Nc2nccc(n2)-c2cccc(c2)COC/1	binding	–	–	0.1 µM	remaining binding	100%
Cc1ccc(NC(=O)c2ccnc(C(F)(F)F)c2)cc1-c1cc(OCCO)nc(N2CCOCC2)c1	binding	–	–	1 µM	remaining binding	88%
CCCCC(=O)Nc1ccc(-c2ccc3ncn(CCC)c(=O)c3c2)cn1	binding	–	competition with immobilised ligand	0.5 µM	remaining binding	88%
